Compound activity: PubChem BioAssay, several laboratories
Rows were chosen to be rich in hits. Some 1.4% of all compounds tested hit in one or more screens of this group.
FXIIa inh 1536 – inhibitors of human coagulation factor XIIa. P00748. AID 800. inhibition, % at 5 µM. purified FXIIa, Boc-QGR-AMC fluorogenic substrate, 2 h. 220,000 compounds, 0.3% hits; in the data active means inhibition above about 40%;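 further: 0% = enzyme with no compound and 100% = blank without enzyme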
KLK5 inh – blocks human kallikrein 5 protease activity; Q9Y337; inhibition, % at 5 µM; AID 873; recombinant hK5, fluorogenic AMC substrate cleavage; 210,000 compounds, 0.59% hits;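 active means inhibition of 40% or more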;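 further: 0% = enzyme controls without compound and 100% = no-enzyme blanks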
Target sequence (Q9Y337 67-293 limits assumed): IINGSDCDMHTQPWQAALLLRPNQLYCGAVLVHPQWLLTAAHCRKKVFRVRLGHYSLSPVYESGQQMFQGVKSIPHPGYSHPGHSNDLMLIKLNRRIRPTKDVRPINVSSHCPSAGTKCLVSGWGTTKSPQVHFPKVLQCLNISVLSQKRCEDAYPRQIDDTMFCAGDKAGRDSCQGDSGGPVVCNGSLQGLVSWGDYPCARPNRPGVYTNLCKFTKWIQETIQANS
Thrombin inh – thrombin (human) inhibition; P00734; alpha-thrombin, Boc-VPR-AMC fluorogenic substrate cleavage; inhibition, % at 5 µM; 220,000 compounds, 0.26% hits; AID 1046;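 active means inhibition at or above 40%; inactive means inhibition below 40%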;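 further: 0% = enzyme with no compound and 100% = wells without enzyme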
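System – human alpha-thrombin protein · Reagent – Boc-VPR-AMC substrate, 15 µM final · Compound – 5 µM single dose in 0.2% DMSO · Schedule – reaction at room temperature · Technique – AMC fluorescence at 355 nm excitation and 460 nm emission · Read-out basis – % inhibition relative to enzyme controls and enzyme-free blanks · Control set – no-compound enzyme wells and no-enzyme blanks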
FXIa inh 1536 – blocks human coagulation factor XIa protease activity | purified FXIa, Boc-Glu-Ala-Arg-AMC fluorogenic substrate | inhibition, % at 5 µM | 220,000 compounds, 0.14% hits | P03951;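 active means inhibition of at least 40%; inactive means inhibition below 40%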;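 further: fluorescence of freed AMC excited at 355 nm; 0% = enzyme without compound and 100% = no enzyme blank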
m-calpain inh – blocks pig calpain II enzyme activity | purified calpain II, fluorogenic peptide substrate, 30 min | inhibition, % at 16 µM | 220,000 compounds, 0.37% hits | AID 1236;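 active means inhibition above about 50%, limit read from the data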
Active calls of the source: *; . = no result shown.

SMILES	FXIIa inh 1536	KLK5 inh	Thrombin inh	FXIa inh 1536	m-calpain inh
CC(C)Sc1nc(SCC(=O)NCc2ccco2)c2c3c(sc2n1)COC(C)(C)C3	14	55*	32	7	-23
CCn1c(N)c(C(=O)NCc2cccnc2)sc1=S	18	-6	2	6	7
Cc1ccc(NS(=O)(=O)c2cc(C(=O)NCCSc3ccc(C)cc3)ccc2C)cc1	24	-10	3	17	17
CC1CCN(Cc2cnc(Cl)s2)CC1	-3	-13	8	-14	51*
CC(C)(C)c1ccc(CNc2ccc([N+](=O)[O-])cn2)cc1	5	-5	-5	3	79*
COc1ccc(CCNC(=O)COC(=O)c2ccc(N3CCCC3=O)cc2)cc1	1	-2	9	-2	-9
Cc1ccc(NS(=O)(=O)c2ccc(C(=O)OCC(=O)Nc3cc(C)on3)cc2)cc1	30	48*	15	102*	23
CCOc1ccc(N(Cc2ccccc2F)C2=NC3CS(=O)(=O)CC3S2)cc1 (stereo unspecified)	21	45*	9	29	6
O=C(c1ccc(C(F)(F)F)cc1)C1CCCN(C(=O)CCN2CCCO2)C1 (stereo unspecified)	17	5	3	-1	-85
CCC(C)[C@@H](N)C(=O)N/N=C/c1cccc2nccnc12 (stereo partly specified)	0	-9	-12	-9	8
O=[N+]([O-])c1ccc(NCCCNS(=O)(=O)c2ccc(Cl)cc2)c(Cl)c1	3	-22	-6	-2	71*
CC(C)N(Cc1nc(-c2ccc(Cl)cc2)no1)C(=O)CCCN1C(=O)c2ccccc2C1=O	4	-6	2	-3	65*
COc1cc(/C=C(/NC(=O)c2ccccc2)C(=O)N2CCN(C)CC2)c([N+](=O)[O-])cc1OC	10	40*	19	5	21
COc1cc(/C=N/n2c(-c3cc(C)[nH]n3)n[nH]c2=S)ccc1O	11	4	-4	2	-17
CSc1cccc(NC(=O)CSc2ccc(C)cc2)c1	6	4	-2	-2	5
Cc1ccc(NC(=O)CSc2nnc(COc3ccc(C#N)cc3)n2-c2ccccc2)cc1C	8	45*	23	7	11
CC(=O)N1CCc2c(sc(NC(=O)C3CC3)c2-c2nc3ccccc3s2)C1	51*	-8	-3	0	-154
CC(C)(C)C1CCc2sc(C(=O)NNC(=O)CCl)cc2C1 (stereo unspecified)	1	-18	1	-32	66*
Cc1nc2c3ccccc3nc(NNC(=O)CCC(=O)NC(C)C)n2n1	8	-15	0	7	4
CCn1c(SCC(=O)N2CCOCC2)nc(O)cc1=O	18	-5	2	7	-11
CCCCCc1cc(=O)oc2c(C(CCN(CC)CC)c3cc(OC)c(OC)c(OC)c3)c(OC)cc(OC)c12 (stereo unspecified)	4	-1	-4	-3	-9
Nc1c(C(=O)NCc2cccnc2)sc(=S)n1-c1ccccc1	42*	35	38	15	32
CC(=O)OCC1(C)CN(c2ccccc2)N(C(C)=O)C1=O (stereo unspecified)	11	12	-3	0	24
O=C(CSc1ccc(-c2cccc([N+](=O)[O-])c2)nn1)NC1CCCC1	8	1	-3	7	10
CCOC(=O)n1c(=O)n(Cc2c(Cl)cccc2Cl)c2ccccc21	14	42*	6	2	20
SMILES	FXIIa inh 1536	KLK5 inh	Thrombin inh	FXIa inh 1536	m-calpain inh
CCc1ccc(S(=O)(=O)NC(=S)Nc2ccccc2)cc1	9	.	2	4	-1
C=CCOC(=O)c1c(C)nc2cc3c(cc2c1C)OCO3	8	44*	16	2	2
Cc1ccc2c(c1)[nH]c1c(=O)n(CCC3=CCCCC3)cnc12	5	19	64*	-3	18
Cc1ccc(CSC2=NCCN2C(=O)c2ccc(S(=O)(=O)N(C)C)cc2)cc1	6	-23	0	-2	11
CC(CCc1ccccc1)NC(=O)Cc1ccccc1 (stereo unspecified)	4	-5	-10	-7	4
CC(NC(=O)CN(C1CCCCC1)S(C)(=O)=O)c1ccccc1 (stereo unspecified)	18	36	61*	18	28
O=C(Nc1ccc(F)cc1)C(=O)C1C(=O)Nc2ccccc21 (stereo unspecified)	8	-3	-5	3	3
CCOC(=O)C(C)Sc1nnc(Cc2cc(=O)[nH]c(=O)[nH]2)n1-c1ccc(Cl)cc1 (stereo unspecified)	10	-5	-1	8	15
CCOC(=O)c1c(NC(=O)CSc2nc3ccccc3s2)sc(C(C)=O)c1C	17	47*	5	9	3
CCOc1cc(/C=N/n2cnnc2)cc(Br)c1O	43*	6	2	24	3
O=C(Nc1ccccc1)OCCNC(=O)c1ccccc1	12	5	2	4	21
c1cnc2c(OCc3nc4ccccc4[nH]3)cccc2c1	-6	-7	-11	-9	56*
Cc1cc(NC(=O)COC(=O)C2CCN(S(=O)(=O)c3c(Cl)cccc3Cl)CC2)no1	43*	15	-1	19	17
O=C(CCCn1c(=S)[nH]c2cc3c(cc2c1=O)OCO3)N1CCN(c2ccccc2)CC1	20	130*	26	15	-137
O=C(OCC(=O)N1CCCc2ccccc21)c1ccc(Cl)nc1	47*	29	28	14	22
COCCC1CCCCN1Cc1cn(-c2ccccc2)nc1-c1ccc2c(c1)OCO2 (stereo unspecified)	0	.	-2	-5	-4
CCOC(=O)CNc1ccc(OC(F)(F)F)cc1	4	1	-5	1	-21
Nc1nnc(CCOc2ccc(Cl)cc2)s1	21	44*	24	16	27
CC(=O)OCC1(C)CN(c2ccccc2)N(C(=O)c2ccc(C(C)(C)C)cc2)C1=O (stereo unspecified)	1	-1	43*	-5	-10
O=C(O)CC1(CC(=O)NCc2ccc(C(F)(F)F)cc2)CCCCC1	9	-1	-4	2	-18
COc1ncnc2c1sc1nc(-c3ccccc3)c3c(c12)CCCC3	-10	-6	-8	-11	40
CCCC(=O)N=C1SC2CS(=O)(=O)CC2N1c1ccc(CC)cc1 (stereo unspecified)	41*	-9	-6	26	41
COC(=O)CC1C(=O)NCCN1C(=S)Nc1cccc(C)c1 (stereo unspecified)	45*	-21	-3	35	11
CCOC(=O)CN1CC23C=CC(O2)C(C(=O)Nc2ccc(OCC)cc2)C3C1=O (stereo unspecified)	15	43*	4	7	5
CC(=O)n1nc(-c2ccccc2)nc1NCc1ccc(F)cc1	16	-17	98*	5	-10
COc1ccc(CCN2C(=NC(=O)CCC(=O)O)SC3CS(=O)(=O)CC32)cc1OC (stereo unspecified)	4	-22	-4	4	-6
CCn1ncc(C2=NOC(C(=O)Nc3c(C)n(C)n(-c4ccccc4)c3=O)C2)c1C (stereo unspecified)	6	60*	39	5	5
CCOc1ccc(NC(=S)N2CCN(CCN3C(=O)c4cccc5cccc(c45)C3=O)CC2)cc1	-2	-6	-24	-8	-8
